Results reported in ChEMBL document CHEMBL4359903, “1,2,4-Oxadiazole derivatives targeting EGFR and c-Met degradation in TKI resistant NSCLC” (Eur J Med Chem, 2019).
Activity calls are given as the source filed them. The rule behind the calls is not given here.

Legend:
A549 = experiment: Cell cycle arrest in human A549 cells assessed as increase in accumulation of cells at G2/M phase at 0.2 to 0.6 uM incubated for 48 hrs by propidium iodide based flow cytometry; type: functional
In short: (§1)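 Cells plated at 3 × 10^5 per 6-cm dish and left overnight, then treated for 24 h and 48 h. Pellets fixed in 70% ethanol and stained with 40 µg/ml propidium iodide plus 20 µg/ml RNase A, 30 min on ice in the dark. DNA content read on a FACSCalibur flow cytometer.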

[1] = target: Hepatocyte growth factor receptor (Homo sapiens) (UniProt P08581); experiment: Induction of c-MET degradation in human PC9 cells harbouring EGFR delE746-A750 assessed as reduction in c-Met expression at 0.2 to 0.6 uM incubated for 48 hrs by Western blot analysis; type: cell-based
Sequence of Hepatocyte growth factor receptor (Homo sapiens) (P08581 whole entry): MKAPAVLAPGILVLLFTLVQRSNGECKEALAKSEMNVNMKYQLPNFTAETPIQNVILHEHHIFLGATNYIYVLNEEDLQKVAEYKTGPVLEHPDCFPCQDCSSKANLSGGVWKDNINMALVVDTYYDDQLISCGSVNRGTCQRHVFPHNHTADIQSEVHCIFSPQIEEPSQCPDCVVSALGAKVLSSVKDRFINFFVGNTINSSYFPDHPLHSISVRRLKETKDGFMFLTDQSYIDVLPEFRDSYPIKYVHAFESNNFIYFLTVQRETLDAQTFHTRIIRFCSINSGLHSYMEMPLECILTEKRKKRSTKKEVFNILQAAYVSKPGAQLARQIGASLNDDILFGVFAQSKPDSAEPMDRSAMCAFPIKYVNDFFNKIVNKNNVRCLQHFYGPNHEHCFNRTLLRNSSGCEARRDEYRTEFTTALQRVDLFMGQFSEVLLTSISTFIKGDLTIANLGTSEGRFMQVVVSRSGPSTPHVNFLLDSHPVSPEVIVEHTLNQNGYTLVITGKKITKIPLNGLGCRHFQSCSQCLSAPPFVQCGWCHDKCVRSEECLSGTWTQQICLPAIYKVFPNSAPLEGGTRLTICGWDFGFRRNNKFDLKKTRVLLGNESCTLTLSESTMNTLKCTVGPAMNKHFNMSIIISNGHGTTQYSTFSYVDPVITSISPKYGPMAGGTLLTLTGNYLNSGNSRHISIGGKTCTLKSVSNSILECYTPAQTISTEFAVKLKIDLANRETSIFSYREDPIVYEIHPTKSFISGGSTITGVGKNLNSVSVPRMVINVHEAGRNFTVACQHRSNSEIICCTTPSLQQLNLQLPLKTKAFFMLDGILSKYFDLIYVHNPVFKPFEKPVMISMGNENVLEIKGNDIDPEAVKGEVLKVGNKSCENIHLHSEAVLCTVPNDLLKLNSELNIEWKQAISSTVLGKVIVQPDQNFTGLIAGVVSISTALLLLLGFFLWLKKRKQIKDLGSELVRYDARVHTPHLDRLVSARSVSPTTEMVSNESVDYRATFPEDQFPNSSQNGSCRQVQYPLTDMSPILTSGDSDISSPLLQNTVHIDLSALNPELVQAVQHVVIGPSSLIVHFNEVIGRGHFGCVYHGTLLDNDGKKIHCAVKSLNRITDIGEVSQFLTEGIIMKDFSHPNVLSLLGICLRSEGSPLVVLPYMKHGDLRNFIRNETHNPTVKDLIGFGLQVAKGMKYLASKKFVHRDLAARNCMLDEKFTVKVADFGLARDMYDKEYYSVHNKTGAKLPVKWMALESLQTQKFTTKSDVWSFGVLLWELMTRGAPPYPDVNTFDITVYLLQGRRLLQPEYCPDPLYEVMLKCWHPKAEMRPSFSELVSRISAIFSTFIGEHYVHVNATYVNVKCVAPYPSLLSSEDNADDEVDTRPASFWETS
In short: (§2)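 After 48 h treatment, cells were scraped and lysed in 1% SDS, 50 mM Tris-HCl pH 8.0, 10 mM EDTA with protease and phosphatase inhibitors. Lysates sonicated, protein measured by BCA, equal amounts run on SDS-PAGE and blotted to nitrocellulose. Primary antibodies (EGFR, c-Met, S473-Akt, Akt, GAPDH) used at 1:1000 overnight at 4 °C, HRP secondaries at 1:5000, ECL detection.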

Homo sapiens = species on record: Homo sapiens; experiment: Cell cycle arrest in human CL68 cells harbouring EGFR delE746-A750/T790M mutant assessed as increase in cells accumulation at G2/M phase at 0.4 to 0.8 uM incubated for 48 hrs by propidium iodide based flow cytometry; type: functional; in short: as §1
NCI-H1975 [2] = experiment: Antitumor activity against human NCI-H1975 cells harbouring EGFR L858R/T790M double mutant xenografted in athymic Nude-Foxn1nu BALB/c mouse assessed as tumor growth inhibition at 150 mg/kg, po administered once daily via gavage for 20 days measured twice a week by caliper method relative to control; type: functional; conditions: 480 h, read-out: TGI
In short: (§3)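 Female Balb/c nude mice, 5 weeks old, injected subcutaneously in the right flank with 10^6 H1975 cells in 0.1 ml. Randomized at about 50 mm3, n = 8 per group. Gavaged once daily for 20 days with vehicle (10% DMSO/0.1% Tween 80/0.5% methylcellulose in sterile water) or 50 or 150 mg/kg. Calipers, V = width² × length × 0.52; volume and body weight twice weekly; Student's t-test.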

[3] = target: Hepatocyte growth factor receptor (Homo sapiens) (UniProt P08581); experiment: Induction of c-MET degradation in human NCI-H1975 cells harbouring EGFR L858R/T790M double assessed as reduction in c-Met expression at 0.2 to 0.6 uM incubated for 48 hrs by Western blot analysis; type: cell-based; in short: as §2
[4] = system: Epidermal growth factor receptor (Homo sapiens), P00533 [G719A,T790M]; experiment: Induction of EGFR G719A/T790M mutant degradation in human CL97 cells assessed as reduction in EGFR expression at 0.2 to 0.6 uM incubated for 48 hrs by Western blot analysis; type: cell-based; in short: as §2
[5] = Toxicity in athymic Nude-Foxn1nu BALB/c mouse xenografted with human NCI-H1975 cells harbouring EGFR L858R/T790M double mutant assessed as body weight loss at 50 to 150 mg/kg, po administered once daily via gavage for 20 days measured twice a week; type: organism-based; conditions: in vivo, 480 h; in short: as §3
PC-9 [6] = experiment: Antiproliferative activity against human PC9 cells harbouring EGFR delE746-A750 mutant assessed as reduction in cell viability incubated for 48 hrs by MTT assay; type: functional, cell-based; conditions: PC-9, 48 h
In short: (§4)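 Cells seeded at 5000 per well in 10% FBS and left overnight, then exposed to agent or DMSO in 5% FBS for 48 h. MTT added for 1 h, dye dissolved in DMSO, absorbance read at 570 nm. Viability given as percent of vehicle control. At least three independent experiments, means ± SD.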

NCI-H1975 [7] = experiment: Antitumor activity against human NCI-H1975 cells harbouring EGFR L858R/T790M double mutant xenografted in athymic Nude-Foxn1nu BALB/c mouse assessed as reduction in EGFR expression in tumor lysates administered once daily via oral gavage for 20 days measured on day 20 by Western blot analysis; type: functional; conditions: Neoplasm, Lysate
In short: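 H1975 xenografts in nude mice gavaged daily for 20 days with vehicle, 50 or 150 mg/kg. At study end mice were killed by CO2, and tumor lysates from four representative tumors per group were immunoblotted for EGFR and c-Met. Band intensities quantified by densitometry.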

[8] = system: Epidermal growth factor receptor (Homo sapiens), P00533 [L858R,T790M]; experiment: Induction of EGFR L858R/T790M double mutant degradation in human NCI-H1975 cells assessed as reduction in EGFR expression at 0.2 to 0.6 uM incubated for 48 hrs by Western blot analysis; type: cell-based; in short: as §2
NCI-H1975 [9] = experiment: Antitumor activity against human NCI-H1975 cells harbouring EGFR L858R/T790M double mutant xenografted in orally dosed athymic Nude-Foxn1nu BALB/c mouse assessed as tumor growth inhibition administered once daily via gavage for 20 days measured twice a week by caliper method; type: functional, organism-based; in short: as §3
[10] = system: Epidermal growth factor receptor (Homo sapiens), P00533 [UNDEFINED MUTATION]; experiment: Induction of EGFR E746-A750 deletion mutant degradation in human PC9 cells assessed as reduction in Akt phosphorylation at 0.4 to 0.8 uM incubated for 48 hrs by Western blot analysis; type: cell-based; conditions: 0.2 to 0.6 uM, in the assay text read “0.2 to 0.6 uM” for “0.4 to 0.8 uM”; in short: as §2
NCI-H1975 [11] = experiment: Cell cycle arrest in human NCI-H1975 cells harbouring EGFR L858R/T790M double mutant assessed as increase in cells accumulation at G2/M phase at 0.2 to 0.6 uM incubated for 48 hrs by propidium iodide based flow cytometry; type: functional; in short: as §1
NCI-H1975 [12] = experiment: Antiproliferative activity against human NCI-H1975 cells harbouring EGFR L858R/T790M double mutant assessed as reduction in cell viability incubated for 72 hrs by MTT assay; type: functional, cell-based; conditions: NCI-H1975, 72 h
PC-9 [13] = experiment: Cell cycle arrest in human PC9 cells harbouring EGFR delE746-A750 […] assessed as increase in cells accumulation at G2/M phase at 0.4 to 0.8 uM incubated for 48 hrs by propidium iodide based flow cytometry; type: functional; in short: as §1
[14] = target: Epidermal growth factor receptor (Homo sapiens) (UniProt P00533); experiment: Induction of EGFR degradation in wild type human A549 cells assessed as reduction in EGFR expression 0.2 to 0.6 uM incubated for 48 hrs by Western blot analysis; type: cell-based; in short: as §2
[15] = Antiproliferative activity against human CL68 cells harbouring EGFR delE746-A750/T790M mutant assessed as reduction in cell viability incubated for 48 hrs by MTT assay; type: functional, cell-based; in short: as §4
[16] = target: Epidermal growth factor receptor (Homo sapiens) (UniProt P00533); experiment: Induction of EGFR degradation in human MDA-MB-231 cells assessed as reduction in EGFR expression incubated for 48 hrs by immunoblot analysis; type: cell-based; in short: as §2
[17] = system: Epidermal growth factor receptor (Homo sapiens), P00533 [L858R,T790M]; experiment: Induction of EGFR L858R/T790M double mutant degradation in human NCI-H1975 cells assessed as change in EGFR expression at 0.2 to 0.6 uM incubated for 48 hrs by RT-PCR analysis; type: cell-based
In short: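 Total RNA extracted with TRIzol from H1975 and A549 cells treated at 0.2–0.6 µM. EGFR and c-Met mRNA assessed by RT-PCR.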

For `O=C(Nc1cccc(-c2nc(-c3ccc(NC(=O)c4cccnc4)cc3Cl)no2)c1)Nc1ccc(NC(=O)C2CC2)c(C(F)(F)F)c1`, the Activity (A549) was “Active”, the Activity [1] was “Active” and the Activity (Homo sapiens) was “Active”. The inhibition in vivo at 150 mg/kg (NCI-H1975 [2]) was 60%, the Activity [3] was “Active” and the Activity [4] was “Active”. The Activity [5] was “Non-Toxic”, the IC50 (PC-9 [6]) was 0.6 µM and the Activity (NCI-H1975 [7]) was “Dose-dependent effect”. The Activity [8] was “Active”, the TGI (NCI-H1975 [9]) was “Dose-dependent effect” and the Activity [10] was “Active”. For the same compound, the Activity (NCI-H1975 [11]) was “Active”, the IC50 (NCI-H1975 [12]) was 0.3 µM and the Activity (PC-9 [13]) was “Active”. The Activity [14] was “Active”, the IC50 [15] was 0.5 µM and the Activity [16] was “Active”. The Activity [17] was “inactive”.
